Assay results: ChEMBL document CHEMBL1132707, “1-(N-alkylamino)-11-(N-ethylamino)-4,8-diazaundecanes: simple synthetic polyamine analogues that differentially alter tubulin polymerization” (J Med Chem, 1999)

What was measured:
Assay type in all cases: protein assay
Tubulin (Bos taurus) [1] = molecular target: T1, Tubulin (Bos taurus) (UniProt Q6B856+Q862L2+Q862F3); assay: The compound was evaluated for its effect on tubulin polymerization in the absence of MAPS as equilibrium reading (10 min reading)
Outline: (§1)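 MAP-free purified tubulin, thawed immediately before use. Buffer A (0.1 M MES pH 6.7, 1.0 mM MgCl2, 0.5 mM EGTA), no GTP or organic solvent, with 1 mM analogue (or analogue plus 1 mM spermine), warmed to 37 °C. Started by 10-fold dilution of 10 mg/mL tubulin. OD340 followed from 30 s, equilibrium read at 10 min. At least three determinations, variation ≤10%.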

Tubulin (Bos taurus) [2] = molecular target: T1, Tubulin (Bos taurus); assay: The compound was evaluated for its effect on tubulin polymerization in the presence of MAPS as equilibrium reading (20 min reading)
Outline: (§2)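 MAP-rich tubulin, thawed just before the reaction. Buffer A (0.1 M MES pH 6.7, 1.0 mM MgCl2, 0.5 mM EGTA) containing 1 mM analogue (or analogue plus 1 mM spermine), equilibrated at 37 °C. Started by 7.5-fold dilution of 7.5 mg/mL tubulin. OD340 followed from 30 s, equilibrium read at 20 min. At least three determinations, variation ≤10%.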

Tubulin (Bos taurus) [3] = molecular target: T1, Tubulin (Bos taurus); assay: The compound was evaluated for its effect on tubulin polymerization in the absence of MAPS as rate =change in OD340/min; outline: as §1
Tubulin (Bos taurus) [4] = molecular target: T1, Tubulin (Bos taurus); assay: The compound was evaluated for its effect on tubulin polymerization in the presence of MAPS as rate =change in OD340/min; outline: as §2
Tubulin (Bos taurus) [5] = molecular target: T1, Tubulin (Bos taurus); assay: The compound (1 mM) + spermine (1 mM) mixture was evaluated for its effects on tubulin polymerization in the presence of MAPS as rate =change in OD340/min; outline: as §2
Tubulin (Bos taurus) [6] = molecular target: T1, Tubulin (Bos taurus); assay: The compound (1 mM) + spermine (1 mM) mixture was evaluated for its effect on tubulin polymerization in the absence of MAPS as rate =change in OD340/min; outline: as §1
Tubulin (Bos taurus) [7] = molecular target: T1, Tubulin (Bos taurus); assay: The compound (1 mM) + spermine (1 mM) mixture was evaluated for its effects on tubulin polymerization in the presence of MAPS as equilibrium reading (20 min reading); outline: as §2
Tubulin (Bos taurus) [8] = molecular target: T1, Tubulin (Bos taurus); assay: The compound (1 mM) + spermine (1 mM) mixture was evaluated for its effects on tubulin polymerization in the absence of MAPS as equilibrium reading (10 min reading); outline: as §1

Compound	Equilibrium OD340 (Tubulin (Bos taurus) [1])	Equilibrium OD340 (Tubulin (Bos taurus) [2])	Rate (delta OD340 min-1) (Tubulin (Bos taurus) [3])	Rate (delta OD340 min-1) (Tubulin (Bos taurus) [4])	Rate (delta OD340 min-1) (Tubulin (Bos taurus) [5])	Rate (delta OD340 min-1) (Tubulin (Bos taurus) [6])	Equilibrium OD340 (Tubulin (Bos taurus) [7])	Equilibrium OD340 (Tubulin (Bos taurus) [8])	Rate (Tubulin (Bos taurus) [6])
NCCCNCCCCNCCCN	1.31	0.624	0.14	0.055					
CCNCCCNCCCNCCCNCC1CCCCCC1	2.42	1.3	0.37	0.25	0.16	0.131	1.01	1.71	
CCNCCCNCCCNCCCNC[C@@H](C)CC	1.79	0.247	0.69	0.021	0.069		0.392	1.09	0.205
CCNCCCNCCCNCCCNCC1CC1	0.563	0.098	0.096	0.036	0.031	0.131	0.514	1.08	
